Experimental data taken from ChEMBL document CHEMBL4130484, “Identification and optimization of novel 6-acylamino-2-aminoquinolines as potent Hsp90 C-terminal inhibitors” (Eur J Med Chem, 2017).
In brackets after ≈: the same amount, converted by molar mass. Activity calls are given as the source filed them. No cut-off for these calls is given here.

What was measured:
MCF7 [1] = assay: Induction of apoptosis in human MCF7 cells assessed as early apoptotic cells level at 5 uM incubated for 24 hrs by Annexin V-FITC and propidium iodide staining based flow cytometry (reference value: 1.93%); format: functional
MCF7 [2] = assay: Induction of apoptosis in human MCF7 cells assessed as late apoptotic cells level at 2.5 uM incubated for 24 hrs by Annexin V-FITC and propidium iodide staining based flow cytometry (reference value: 4.19%); format: functional
4T1 [3] = assay: Antitumor activity against mouse 4T1 cells implanted in BALB/c mouse assessed as inhibition of tumor growth at 10 mg/kg/day, ip for 2 weeks measured every 2 days; format: functional; conditions: 4T1, ip, read-out: TGI
Procedure, shortened: (§1)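 BALB/c mice bearing 4T1 breast tumors were dosed ip daily for 2 weeks with vehicle, 10 or 30 mg/kg, starting once mean tumor volume reached 50 mm³. Tumor diameters were measured every two days; TGI derived.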

MCF7 [4] = assay: Induction of apoptosis in human MCF7 cells assessed as viable cells level at 2.5 uM incubated for 24 hrs by Annexin V-FITC and propidium iodide staining based flow cytometry (reference value: 93.37%); format: functional
Mus musculus [5] = assay: Toxicity in BALB/c mouse implanted with mouse 4T1 cells assessed as induction of body weight loss at 10 mg/kg/day, ip for 2 weeks measured every 2 days; format: organism-based; conditions: in vivo
Procedure, shortened: (§2)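 4T1 tumor-bearing BALB/c mice were given vehicle, 10 or 30 mg/kg ip daily for 2 weeks from mean tumor volume 50 mm³. Body weight was monitored during treatment.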

MCF7 [6] = assay: Induction of apoptosis in human MCF7 cells assessed as necrotic cells level at 2.5 uM incubated for 24 hrs by Annexin V-FITC and propidium iodide staining based flow cytometry (reference value: 0.51%); format: functional
MCF7 [7] = assay: Induction of apoptosis in human MCF7 cells assessed as necrotic cells level at 10 uM incubated for 24 hrs by Annexin V-FITC and propidium iodide staining based flow cytometry (reference value: 0.51%); format: functional
MCF7 [8] = assay: Induction of apoptosis in human MCF7 cells assessed as late apoptotic cells level at 5 uM incubated for 24 hrs by Annexin V-FITC and propidium iodide staining based flow cytometry (reference value: 4.19%); format: functional
MCF7 [9] = assay: Induction of apoptosis in human MCF7 cells assessed as viable cells level at 10 uM incubated for 24 hrs by Annexin V-FITC and propidium iodide staining based flow cytometry (reference value: 93.37%); format: functional
MCF7 [10] = assay: Induction of apoptosis in human MCF7 cells assessed as necrotic cells level at 5 uM incubated for 24 hrs by Annexin V-FITC and propidium iodide staining based flow cytometry (reference value: 0.51%); format: functional
SK-BR-3 = assay: Antiproliferative activity against human SKBR3 cells incubated for 72 hrs by MTT assay; format: functional, cell-based; conditions: SK-BR-3, 72 h
Procedure, shortened: (§3)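 MTT antiproliferation assay in MCF7 and SKBr3 breast cancer cells; IC50 determined.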

MCF7 [11] = assay: Induction of apoptosis in human MCF7 cells assessed as early apoptotic cells level at 2.5 uM incubated for 24 hrs by Annexin V-FITC and propidium iodide staining based flow cytometry (reference value: 1.93%); format: functional
4T1 [12] = assay: Antitumor activity against mouse 4T1 cells implanted in BALB/c mouse assessed as inhibition of lung metastasis at 30 mg/kg/day, ip for 2 weeks measured every 2 days by H and E staining; format: functional, organism-based
Procedure, shortened: (§4)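 4T1 tumor-bearing BALB/c mice were dosed ip daily for 2 weeks with vehicle, 10 or 30 mg/kg, starting at mean tumor volume 50 mm³. Lung tissue was then examined for metastasis.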

[13] = Intrinsic aqueous solubility of the compound; format: physicochemical
Procedure, shortened: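 Intrinsic aqueous solubility determined on a Gemini Profiler instrument.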

[14] = Permeability coefficient of the compound at pH 7.4 by double-sink PAMPA; format: ADME; conditions: read-out: permeability
Procedure, shortened: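 Double-sink PAMPA at pH 7.4 on a PAMPA Explorer instrument; Pe reported as mean ± SD, n = 3.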

MCF7 [15] = assay: Antiproliferative activity against human MCF7 cells incubated for 72 hrs by MTT assay; format: functional, cell-based; conditions: MCF7, 72 h; procedure, shortened: as §3
[16] = biological target: T1, Heat shock protein HSP90 (Homo sapiens) (UniProt P07900+P08238); assay: Inhibition of HSP90 C-terminal in human MCF7 cells assessed as reduction in CDK6 protein expression incubated for 24 hrs by Western blot method; format: cell-based
Procedure, shortened: (§5)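 MCF7 cells incubated 24 h with various concentrations, then client protein levels read by Western blot. β-Actin served as loading control. AT13387 (1.0 µM), an N-terminal Hsp90 inhibitor, was the positive control.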

4T1 [17] = assay: Antitumor activity against mouse 4T1 cells implanted in BALB/c mouse assessed as inhibition of lung metastasis at 10 mg/kg/day, ip for 2 weeks measured every 2 days by H and E staining; format: functional, organism-based; procedure, shortened: as §4
MCF7 [18] = assay: Induction of apoptosis in human MCF7 cells assessed as late apoptotic cells level at 10 uM incubated for 24 hrs by Annexin V-FITC and propidium iodide staining based flow cytometry (reference value: 4.19%); format: functional
MCF7 [19] = assay: Induction of apoptosis in human MCF7 cells assessed as early apoptotic cells level at 10 uM incubated for 24 hrs by Annexin V-FITC and propidium iodide staining based flow cytometry (reference value: 1.93%); format: functional
MCF7 [20] = assay: Induction of heat shock response in human MCF7 cells assessed as effect on HSP70 protein expression at 1 to 10 uM incubated for 24 hrs by Western blot method; format: cell-based; conditions: mcf7, 24 h; procedure, shortened: as §5
MCF7 [21] = assay: Inhibition of cell migration in human MCF7 cells incubated for 24 hrs by wound healing assay; format: functional, cell-based
Procedure, shortened: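 Wound healing in MCF7 cells: the monolayer was scratched with a 200 µL sterile pipette tip, treated 24 h at various concentrations, then imaged.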

[22] = Distribution coefficient, log D of the compound at pH 7.4; format: physicochemical; conditions: octanol/water
Procedure, shortened: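 Log D at pH 7.4 measured on a PULSE platform.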

[23] = biological target: T1, Heat shock protein HSP90 (Homo sapiens); assay: Inhibition of HSP90 C-terminal in human MCF7 cells assessed as reduction in Akt protein expression incubated for 24 hrs by Western blot method; format: cell-based; procedure, shortened: as §5
MCF7 [24] = assay: Induction of heat shock response in human MCF7 cells assessed as effect on HSP90 protein expression at 1 to 10 uM incubated for 24 hrs by Western blot method; format: cell-based; conditions: mcf7, 24 h; procedure, shortened: as §5
[25] = biological target: T1, Heat shock protein HSP90 (Homo sapiens); assay: Inhibition of HSP90 C-terminal in human MCF7 cells assessed as reduction in ERK protein expression incubated for 24 hrs by Western blot method; format: cell-based; procedure, shortened: as §5
MCF7 [26] = assay: Induction of apoptosis in human MCF7 cells assessed as viable cells level at 5 uM incubated for 24 hrs by Annexin V-FITC and propidium iodide staining based flow cytometry (reference value: 93.37%); format: functional
4T1 [27] = assay: Antitumor activity against mouse 4T1 cells implanted in BALB/c mouse assessed as inhibition of tumor growth at 30 mg/kg/day, ip for 2 weeks measured every 2 days; format: functional; conditions: 4T1, ip, read-out: TGI; procedure, shortened: as §1
Mus musculus [28] = assay: Toxicity in BALB/c mouse implanted with mouse 4T1 cells assessed as induction of body weight loss at 30 mg/kg/day, ip for 2 weeks measured every 2 days; format: organism-based; conditions: in vivo; procedure, shortened: as §2
[29] = biological target: T1, Heat shock protein HSP90 (Homo sapiens); assay: Inhibition of HSP90 C-terminal in human MCF7 cells assessed as reduction in Akt protein expression at 5 to 20 uM incubated for 24 hrs by Western blot method; format: cell-based; procedure, shortened: as §5
MCF7 [30] = assay: Growth inhibition of human MCF7 cells at 50 uM incubated for 72 hrs by MTT assay; format: functional; conditions: MCF7, 72 h, read-out: GI
Procedure, shortened: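 MTT screen in MCF7 cells at a single concentration of 50 µM; growth inhibition rate recorded.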

[31] = biological target: T1, Heat shock protein HSP90 (Homo sapiens); assay: Inhibition of HSP90 C-terminal in human MCF7 cells assessed as reduction in ERK protein expression at 5 to 20 uM incubated for 24 hrs by Western blot method; format: cell-based; procedure, shortened: as §5
[32] = biological target: T1, Heat shock protein HSP90 (Homo sapiens); assay: Inhibition of HSP90 C-terminal in human MCF7 cells assessed as reduction in CDK6 protein expression at 5 to 20 uM incubated for 24 hrs by Western blot method; format: cell-based; procedure, shortened: as §5

Cc1cc(NCCN2CCCCC2)nc2ccc(NC(=O)c3ccc(Cl)c(Cl)c3)cc12
Activity (MCF7 [1]): 5.21%
Activity (MCF7 [2]): 4.33%
inhibition in vivo at 10 mg/kg/day (4T1 [3]): 26%
Activity (MCF7 [4]): 93.3%
Activity (Mus musculus [5]): Non-Toxic
Activity (MCF7 [6]): 0.8%
Activity (MCF7 [7]): 5.5%
Activity (MCF7 [8]): 12.8%
Activity (MCF7 [9]): 42.69%
Activity (MCF7 [10]): 3.13%
IC50 (SK-BR-3): 1.8 µM
Activity (MCF7 [11]): 1.57%
inhibition (4T1 [12]): Active
solubility [13]: 70.8 µg/mL (≈ 155 µM)
Papp [14]: 47.3 ×10⁻⁶ cm/s
IC50 (MCF7 [15]): 1.19 µM
inhibition [16]: Dose-dependent effect
inhibition (4T1 [17]): Active
Activity (MCF7 [18]): 31.59%
Activity (MCF7 [19]): 20.22%
Activity (MCF7 [20]): Non-Toxic
inhibition (MCF7 [21]): Dose-dependent effect
logD [22]: 2.72
inhibition [23]: Dose-dependent effect
Activity (MCF7 [24]): Non-Toxic
inhibition [25]: Dose-dependent effect
Activity (MCF7 [26]): 78.86%
inhibition in vivo at 30 mg/kg/day (4T1 [27]): 47%
Activity (Mus musculus [28]): Non-Toxic

Cc1oc2ncn(CC(C)C)c(=O)c2c1C(=O)Nc1ccc(C(=O)NCCN2CCCC2)nc1
inhibition [29]: inactive
inhibition of growth at 50 µM (MCF7 [30]): 90.4%
inhibition [31]: inactive
IC50 (SK-BR-3): 8.09 µM
IC50 (MCF7 [15]): 8.41 µM
inhibition [32]: inactive

CCN1CCN(c2cc(C)c3cc(NC(=O)c4ccc(Cl)c(Cl)c4)ccc3n2)CC1
IC50 (SK-BR-3): 2.16 µM
solubility [13]: 11.3 µg/mL (≈ 25.5 µM)
Papp [14]: 25.9 ×10⁻⁶ cm/s
IC50 (MCF7 [15]): 1.38 µM
logD [22]: 3.67

CCN1CCN(c2cc(C)c3cc(NC(=O)c4cccc(OC)c4)ccc3n2)CC1
inhibition [29]: Active
inhibition of growth at 50 µM (MCF7 [30]): 96.9%
inhibition [31]: Active
IC50 (SK-BR-3): 3.33 µM
IC50 (MCF7 [15]): 4.86 µM
inhibition [32]: Active

Cc1cc(NCCN2CCN(C)CC2)nc2ccc(NC(=O)c3ccc(Cl)c(Cl)c3)cc12
IC50 (SK-BR-3): 2.69 µM
solubility [13]: 106 µg/mL (≈ 224 µM)
Papp [14]: 7.71 ×10⁻⁶ cm/s
IC50 (MCF7 [15]): 1.7 µM
logD [22]: 1.73

CCN(CC)CCNc1cc(C)c2cc(NC(=O)c3ccc(Cl)c(Cl)c3)ccc2n1
IC50 (SK-BR-3): 3.71 µM
solubility [13]: 95.2 µg/mL (≈ 214 µM)
Papp [14]: 28.1 ×10⁻⁶ cm/s
IC50 (MCF7 [15]): 1.42 µM
logD [22]: 1.66

Cc1cc(NCCN2CCCC2)nc2ccc(NC(=O)c3ccc(Cl)c(Cl)c3)cc12
IC50 (SK-BR-3): 9.53 µM
solubility [13]: 84.5 µg/mL (≈ 191 µM)
Papp [14]: 20.8 ×10⁻⁶ cm/s
IC50 (MCF7 [15]): 1.28 µM
logD [22]: 1.72

CCN(CC)CCOC(=O)c1ccc(NC(=O)C2=CC3C(c4ccccc4F)=NN(C)C3S2)cc1 (configuration not stated)
inhibition [29]: inactive
inhibition of growth at 50 µM (MCF7 [30]): 99.6%
inhibition [31]: inactive
IC50 (SK-BR-3): 4.99 µM
IC50 (MCF7 [15]): 5.38 µM
inhibition [32]: inactive

Cc1cc(NCCN2CCOCC2)nc2ccc(NC(=O)c3ccc(Cl)c(Cl)c3)cc12
IC50 (SK-BR-3): 9.16 µM
solubility [13]: 76.2 µg/mL (≈ 166 µM)
Papp [14]: 49.8 ×10⁻⁶ cm/s
IC50 (MCF7 [15]): 5.23 µM
logD [22]: 2.64

Cc1cc(NCCN(C)C)nc2ccc(NC(=O)c3ccc(Cl)c(Cl)c3)cc12
IC50 (SK-BR-3): 6.67 µM
solubility [13]: 122 µg/mL (≈ 292 µM)
Papp [14]: 3.13 ×10⁻⁶ cm/s
IC50 (MCF7 [15]): 2.55 µM
logD [22]: 1.47
